Measurements taken from ChEMBL document CHEMBL2057101, “Fluorocyclines. 2. Optimization of the C-9 side-chain for antibacterial activity and oral efficacy” (J Med Chem, 2012).
≈ marks a conversion by molar mass, not a printed value.

Tests used:
Assay type in all cases: functional
Staphylococcus aureus [1] = test: Antibacterial activity against tetracycline-susceptible Staphylococcus aureus ATCC 13709 Smith isolate SA100
In short: (§1)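 Broth microdilution MIC following CLSI methods in cation-adjusted Mueller Hinton broth, prepared fresh and held at 4 °C before testing. Defibrinated horse blood added to the medium where appropriate. Runs accepted when quality control ranges for comparator antibiotics and ATCC QC strains were met.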

Staphylococcus aureus [2] = test: Antibacterial activity against tetracycline-resistant Staphylococcus aureus isolate SA161 expressing TetM gene; in short: as §1
Staphylococcus aureus [3] = test: Antibacterial activity against tetracycline-resistant Staphylococcus aureus isolate SA158 expressing TetK gene
Streptococcus pneumoniae [4] = test: Antibacterial activity against Streptococcus pneumoniae ATCC 49619 isolate 106
In short: (§2)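 MIC by broth microdilution in liquid medium per CLSI, in cation-adjusted Mueller Hinton broth made fresh and held at 4 °C before testing. Horse blood (defibrinated) added to the medium where appropriate. Runs were accepted only when the comparator antibiotics and ATCC QC strains fell within their recommended ranges.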

Streptococcus pneumoniae [5] = test: Antibacterial activity against tetracycline-resistant Streptococcus pneumoniae isolate 160 expressing tetM gene
Escherichia coli [6] = test: Antibacterial activity against Escherichia coli ATCC 25922 isolate 107; in short: as §2
Escherichia coli [7] = test: Antibacterial activity against Escherichia coli isolate EC155 expressing tetA gene; in short: as §2
Klebsiella pneumoniae = test: Antibacterial activity against Klebsiella pneumoniae ATCC 13883; in short: as §2

SMILES	MIC (Staphylococcus aureus [1]) [µg/mL]	MIC (Staphylococcus aureus [2]) [µg/mL]	MIC (Staphylococcus aureus [3]) [µg/mL]	MIC (Streptococcus pneumoniae [4]) [µg/mL]	MIC (Streptococcus pneumoniae [5]) [µg/mL]	MIC (Escherichia coli [6]) [µg/mL]	MIC (Escherichia coli [7]) [µg/mL]	MIC (Klebsiella pneumoniae) [µg/mL]
CN(C)[C@@H]1C(O)=C(C(N)=O)C(=O)[C@@]2(O)C(O)=C3C(=O)c4c(O)c(NC(=O)CNC(C)(C)C)cc(F)c4C[C@H]3C[C@@H]12	0.25 (≈ 0.446 µM)	0.25 (≈ 0.446 µM)	0.063 (≈ 0.112 µM)	0.016 (≈ 0.0285 µM)	0.016 (≈ 0.0285 µM)	0.25 (≈ 0.446 µM)	2 (≈ 3.57 µM)	1 (≈ 1.78 µM)
CN(C)[C@@H]1C(O)=C(C(N)=O)C(=O)[C@@]2(O)C(O)=C3C(=O)c4c(O)c(NC(=O)[C@H]5CCCN5C)cc(F)c4C[C@H]3C[C@@H]12	2 (≈ 3.58 µM)	2 (≈ 3.58 µM)	2 (≈ 3.58 µM)	0.25 (≈ 0.448 µM)	0.25 (≈ 0.448 µM)	2 (≈ 3.58 µM)	16 (≈ 28.6 µM)	4 (≈ 7.16 µM)
CC(C)N1CCC[C@H]1C(=O)Nc1cc(F)c2c(c1O)C(=O)C1=C(O)[C@]3(O)C(=O)C(C(N)=O)=C(O)[C@@H](N(C)C)[C@@H]3C[C@@H]1C2	0.5 (≈ 0.852 µM)	1 (≈ 1.7 µM)	0.25 (≈ 0.426 µM)	≤ 0.016	≤ 0.016	2 (≈ 3.41 µM)	8 (≈ 13.6 µM)	
CN(C)[C@@H]1C(O)=C(C(N)=O)C(=O)[C@@]2(O)C(O)=C3C(=O)c4c(O)c(NC(=O)[C@@H]5C[C@@H](F)CN5C)cc(F)c4C[C@H]3C[C@@H]12	0.5 (≈ 0.867 µM)	2 (≈ 3.47 µM)	1 (≈ 1.73 µM)	0.063 (≈ 0.109 µM)	0.063 (≈ 0.109 µM)	4 (≈ 6.94 µM)	> 32	8 (≈ 13.9 µM)
CN(C)[C@@H]1C(O)=C(C(N)=O)C(=O)[C@@]2(O)C(O)=C3C(=O)c4c(O)c(NC(=O)[C@@H]5CC(F)(F)CN5C)cc(F)c4C[C@H]3C[C@@H]12	1 (≈ 1.68 µM)	1 (≈ 1.68 µM)	1 (≈ 1.68 µM)	0.5 (≈ 0.841 µM)	0.5 (≈ 0.841 µM)	> 32	> 32	> 32
CN(C)[C@@H]1C(O)=C(C(N)=O)C(=O)[C@@]2(O)C(O)=C3C(=O)c4c(O)c(NC(=O)[C@@H]5CCCCN5)cc(F)c4C[C@H]3C[C@@H]12	0.5 (≈ 0.895 µM)	1 (≈ 1.79 µM)	0.25 (≈ 0.448 µM)	0.031 (≈ 0.0555 µM)	0.063 (≈ 0.113 µM)	0.5 (≈ 0.895 µM)	8 (≈ 14.3 µM)	2 (≈ 3.58 µM)
CN(C)[C@@H]1C(O)=C(C(N)=O)C(=O)[C@@]2(O)C(O)=C3C(=O)c4c(O)c(NC(=O)[C@@H]5CCCCN5C)cc(F)c4C[C@H]3C[C@@H]12	2 (≈ 3.49 µM)	8 (≈ 14 µM)	1 (≈ 1.75 µM)	0.13 (≈ 0.227 µM)	0.25 (≈ 0.437 µM)	0.5 (≈ 0.873 µM)	> 32	2 (≈ 3.49 µM)
CN(C)[C@@H]1C(O)=C(C(N)=O)C(=O)[C@@]2(O)C(O)=C3C(=O)c4c(O)c(NC(=O)[C@H]5CCCCN5)cc(F)c4C[C@H]3C[C@@H]12	2 (≈ 3.58 µM)	2 (≈ 3.58 µM)	2 (≈ 3.58 µM)	0.5 (≈ 0.895 µM)	0.5 (≈ 0.895 µM)	4 (≈ 7.16 µM)	> 32	16 (≈ 28.6 µM)
CN(C)[C@@H]1C(O)=C(C(N)=O)C(=O)[C@@]2(O)C(O)=C3C(=O)c4c(O)c(NC(=O)c5cccn5C)cc(F)c4C[C@H]3C[C@@H]12	0.25 (≈ 0.451 µM)	0.5 (≈ 0.902 µM)	0.5 (≈ 0.902 µM)	8 (≈ 14.4 µM)	8 (≈ 14.4 µM)	> 32	> 32	> 32
Cc1cc(C(=O)Nc2cc(F)c3c(c2O)C(=O)C2=C(O)[C@]4(O)C(=O)C(C(N)=O)=C(O)[C@@H](N(C)C)[C@@H]4C[C@@H]2C3)no1	0.25 (≈ 0.449 µM)	0.5 (≈ 0.898 µM)	0.5 (≈ 0.898 µM)	2 (≈ 3.59 µM)	2 (≈ 3.59 µM)	> 32	> 32	> 32
CN(C)[C@@H]1C(O)=C(C(N)=O)C(=O)[C@@]2(O)C(O)=C3C(=O)c4c(O)c(N)cc(F)c4C[C@H]3C[C@@H]12	0.25 (≈ 0.559 µM)	2 (≈ 4.47 µM)	2 (≈ 4.47 µM)	0.25 (≈ 0.559 µM)	4 (≈ 8.94 µM)	2 (≈ 4.47 µM)	32 (≈ 71.5 µM)	4 (≈ 8.94 µM)
CN(C)[C@@H]1C(O)=C(C(N)=O)C(=O)[C@@]2(O)C(O)=C3C(=O)c4c(O)c(NC(=O)c5ccccc5)cc(F)c4C[C@H]3C[C@@H]12	0.25 (≈ 0.453 µM)	0.25 (≈ 0.453 µM)	0.5 (≈ 0.907 µM)	16 (≈ 29 µM)	16 (≈ 29 µM)	> 32	> 32	> 32
CN(C)[C@@H]1C(O)=C(C(N)=O)C(=O)[C@@]2(O)C(O)=C3C(=O)c4c(O)c(NC(=O)c5cccc(C(F)(F)F)c5)cc(F)c4C[C@H]3C[C@@H]12	0.25 (≈ 0.404 µM)	0.5 (≈ 0.807 µM)	0.13 (≈ 0.21 µM)	> 32	> 32	> 32	> 32	> 32
COc1cccc(C(=O)Nc2cc(F)c3c(c2O)C(=O)C2=C(O)[C@]4(O)C(=O)C(C(N)=O)=C(O)[C@@H](N(C)C)[C@@H]4C[C@@H]2C3)c1	0.13 (≈ 0.224 µM)	0.25 (≈ 0.43 µM)	0.13 (≈ 0.224 µM)	> 32	> 32	> 32	> 32	> 32
CN(C)c1ccccc1C(=O)Nc1cc(F)c2c(c1O)C(=O)C1=C(O)[C@]3(O)C(=O)C(C(N)=O)=C(O)[C@@H](N(C)C)[C@@H]3C[C@@H]1C2	0.13 (≈ 0.219 µM)	0.13 (≈ 0.219 µM)	0.063 (≈ 0.106 µM)	32 (≈ 53.8 µM)	> 32	> 32	> 32	> 32
CN(C)c1cccc(C(=O)Nc2cc(F)c3c(c2O)C(=O)C2=C(O)[C@]4(O)C(=O)C(C(N)=O)=C(O)[C@@H](N(C)C)[C@@H]4C[C@@H]2C3)c1	0.13 (≈ 0.219 µM)	0.13 (≈ 0.219 µM)	0.13 (≈ 0.219 µM)	> 32	> 32	> 32	> 32	> 32
CN(C)c1ccc(C(=O)Nc2cc(F)c3c(c2O)C(=O)C2=C(O)[C@]4(O)C(=O)C(C(N)=O)=C(O)[C@@H](N(C)C)[C@@H]4C[C@@H]2C3)cc1	0.063 (≈ 0.106 µM)	0.063 (≈ 0.106 µM)	0.063 (≈ 0.106 µM)	2 (≈ 3.36 µM)	8 (≈ 13.5 µM)	> 32	> 32	> 32
CN(C)[C@@H]1C(O)=C(C(N)=O)C(=O)[C@@]2(O)C(O)=C3C(=O)c4c(O)c(NC(=O)c5cccs5)cc(F)c4C[C@H]3C[C@@H]12	0.13 (≈ 0.233 µM)	0.25 (≈ 0.448 µM)	0.5 (≈ 0.897 µM)	16 (≈ 28.7 µM)	16 (≈ 28.7 µM)	> 32	> 32	> 32
CN(C)[C@@H]1C(O)=C(C(N)=O)C(=O)[C@@]2(O)C(O)=C3C(=O)c4c(O)c(NC(=O)c5cccnc5)cc(F)c4C[C@H]3C[C@@H]12	2 (≈ 3.62 µM)	4 (≈ 7.24 µM)	16 (≈ 29 µM)	1 (≈ 1.81 µM)	2 (≈ 3.62 µM)	> 32	> 32	> 32
CN(C)[C@@H]1C(O)=C(C(N)=O)C(=O)[C@@]2(O)C(O)=C3C(=O)c4c(O)c(NC(=O)[C@H]5CCCN5)cc(F)c4C[C@H]3C[C@@H]12	2 (≈ 3.67 µM)	2 (≈ 3.67 µM)	4 (≈ 7.35 µM)	0.13 (≈ 0.239 µM)	0.5 (≈ 0.918 µM)	4 (≈ 7.35 µM)	32 (≈ 58.8 µM)	8 (≈ 14.7 µM)
